From PubChem
NPY Y1 blocker = antagonists of human neuropeptide Y receptor Y1; P25929; HEK293-CNG Y1 cells, membrane potential fluorescence; NPY at EC95, then isoproterenol; inhibition, % at 3.6 µM; 200,000 compounds, 1% hits; AID 1040;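 active = inhibition above the campaign mean inhibition of all tested compounds plus 3 SD, cut at about 20% in these data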;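 note: 0% = DMSO wells given NPY plus isoproterenol and 100% = isoproterenol alone without NPY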
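Material: HEK293 Y1/CNG channel cell line; also added: NPY (25 nM), isoproterenol (1 µM), Ro 20-1724 (25 µM); doses: one concentration, 3.6 µM, in 0.4% DMSO; schedule: compound incubation 1 h at room temperature, readout 45 min post-stimulation; technique: membrane potential fluorescence; measure: fluorescence ratio normalized to % inhibition between controls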
NPY-Y1 PAM-ag = human NPY-Y1 potentiation or agonism, primary screen | P25929 | NPY-Y1 expressing cells, potentiator/agonist activation | activation, % at 3.6 µM | 220,000 compounds, 0.37% hits | AID 1304; in the data active = activation above about 33%, passing the limit was not always enough;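 note: cells stimulated with NPY at EC10 then isoproterenol at EC100; 0% = low agonist plus stimulus and 100% = saturating agonist plus stimulus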
NPY2 pot ag = human NPY-Y2 potentiation or agonism, primary screen; AID 1359; 220,000 compounds, 0.45% hits; activation, % at 3.6 µM; cells expressing NPY-Y2, potentiator/agonist read-out; P49146; in the data active = activation above about 27%;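 note: cells stimulated with NPY near EC25 plus isoproterenol at EC100; 0% = vehicle plus submaximal agonist and 100% = vehicle plus saturating agonist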
NPY-Y2 antag = blocks the human neuropeptide Y Y2 receptor; P49146; NPY-Y2 expressing cells, antagonist mode; inhibition, % at 2.7 µM; 140,000 compounds, 0.99% hits; AID 793; in the data active = inhibition above about 17%;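 note: 0% = vehicle with agonist challenge and 100% = reference antagonist with challenge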
Cl transport mod = modulators of human KCC2 chloride dependent transport; 190,000 compounds, 2.2% hits; Q9H2X9; B-score of Tl+ flux slope (higher = more flux/activation; lower = inhibition) at 10 µM; KCC2 cells, thallium flux FluoZin-2 fluorescence;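 active = thallium flux slope and its plate-corrected score both differing from the plate sample mean at a set confidence after two filtering rounds, in either direction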;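 note: slope of fluorescence scaled to starting intensity during 10 to 20 s after thallium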
Furin inhibitor = human furin inhibition | purified furin, fluorogenic substrate cleavage | inhibition, % at 20 µM or 30 µM | 220,000 compounds, 0.061% hits | AID 463115; in the data active = inhibition above about 25%
Target sequence (P09958 108-714 limits assumed): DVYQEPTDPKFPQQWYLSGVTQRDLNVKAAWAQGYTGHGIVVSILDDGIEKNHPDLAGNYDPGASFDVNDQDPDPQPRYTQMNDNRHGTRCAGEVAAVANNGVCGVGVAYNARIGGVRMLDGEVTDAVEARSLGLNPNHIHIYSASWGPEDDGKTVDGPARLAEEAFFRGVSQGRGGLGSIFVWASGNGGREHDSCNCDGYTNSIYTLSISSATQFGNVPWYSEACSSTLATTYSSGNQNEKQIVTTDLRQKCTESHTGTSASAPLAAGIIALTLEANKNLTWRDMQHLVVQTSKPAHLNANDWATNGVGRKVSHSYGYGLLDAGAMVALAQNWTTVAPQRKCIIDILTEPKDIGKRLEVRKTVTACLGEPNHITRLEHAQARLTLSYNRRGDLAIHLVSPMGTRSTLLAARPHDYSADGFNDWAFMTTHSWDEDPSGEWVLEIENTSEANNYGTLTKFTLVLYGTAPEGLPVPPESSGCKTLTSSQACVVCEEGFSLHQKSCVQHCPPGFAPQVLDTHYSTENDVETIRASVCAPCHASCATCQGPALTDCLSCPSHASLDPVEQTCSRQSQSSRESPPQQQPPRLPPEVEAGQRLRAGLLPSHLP
NPY-Y2 confirm = confirmation of human NPY-Y2 receptor potentiators or agonists; shares compounds with NPY2 pot ag; cell-based NPY-Y2 potentiator/agonist assay; activation, % at 3.6 µM; 450 compounds, 20% hits; AID 1539; in the data active = activation above about 33%
NPY-Y1 counter = potentiates or activates NPY-Y1, counter-screen for NPY-Y2 hits. shares compounds with NPY2 pot ag. Y1 HEK293-CNG cells, membrane potential fluorescence. activation, % at 3.6 µM. 450 compounds, 20% hits; in the data active = activation above about 45%;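 note: cells stimulated with submaximal NPY then isoproterenol with phosphodiesterase inhibitor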
NPY-Y1 ag 2 = counter-screen for NPY-Y2 potentiators: agonists of human NPY-Y1 | shares compounds with NPY2 pot ag | HEK293 Y1-CNGC, membrane potential fluorescence, agonism | activation, % at 3.6 µM | 450 compounds, 37% hits | AID 1702;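 active = activation above the mean of DMSO-only control wells plus 3 SD, cut at about 18% in these data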;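 note: cells stimulated with 1 µM isoproterenol plus the PDE inhibitor Ro 20-1724; 0% = isoproterenol with DMSO and no NPY and 100% = 40 nM NPY; Y1 agonists lower the membrane potential dye signal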
CNGC inh = counter-screen for NPY-Y2 potentiators: inhibitors of CNG channel activity. shares compounds with NPY2 pot ag. HEK293-CNG parental, isoproterenol cAMP, membrane potential fluorescence. inhibition, % at 3.6 µM. 450 compounds, 32% hits. AID 1703;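 active = inhibition above the control-well mean plus 3 SD of those wells, cut at about 22% in these data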;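 note: 0% = DMSO with isoproterenol and 100% = DMSO without isoproterenol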
NPY-Y2 ag 2 = counter-screen for NPY-Y2 potentiators: agonists of human NPY-Y2; 450 compounds, 56% hits; activation, % at 3.6 µM; HEK293 Y2/CNGC cells, membrane potential fluorescence, agonist mode; AID 1710; shares compounds with NPY2 pot ag;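 active = activation above the mean of solvent-only control wells plus 3 SD, cut at about 10% in these data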;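 note: cells stimulated by isoproterenol with no NPY added so direct agonism is tested; 0% = DMSO with isoproterenol alone and 100% = NPY at EC100 plus isoproterenol; agonism lowers probe fluorescence through less cAMP and CNG channel opening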
Starred values were filed as active, the others as inactive; . = not tested or not shown. A selection: hits, their analogues and other compounds. The true share with any hit is near 3.7%.

SMILES | NPY Y1 blocker | NPY-Y1 PAM-ag | NPY2 pot ag | NPY-Y2 antag | Cl transport mod | Furin inhibitor | NPY-Y2 confirm | NPY-Y1 counter | NPY-Y1 ag 2 | CNGC inh | NPY-Y2 ag 2
COc1ccccc1OCc1nc(C#N)c(N2CCCC2)o1 | 4.8 | -10.5 | 4.8 | . | -1.82 | -14.6 | . | . | . | . | .
CC(C)Cn1c(N)c(C(=O)COC(=O)c2ccncc2)c(=O)n(C)c1=O | -4.4 | 0.4 | -12.2 | 3.0 | 1.44 | -22.1 | . | . | . | . | .
CCCCNS(=O)(=O)c1ccc(NC(=O)C(Sc2ccccc2)c2ccccc2)cc1 (stereo unspecified) | -2.3 | 17.1 | 29.3* | -4.5 | 0.781 | -17.9 | 19.2 | 29.3 | 20.0* | 24.9* | 25.4*
COC(=O)COc1ccc(S(=O)(=O)N2CCN(c3ccccc3)CC2)cc1 | -9.1 | 27.8 | 29.9* | . | -2.04 | -17.2 | 15.2 | 15.9 | -4.2 | -3.7 | -1.3
COc1ccc(/C=c2/sc3n(c2=O)C(c2ccccc2OC)C2=C(N=3)c3ccccc3CC2)cc1O (stereo unspecified) | -8.9 | 20.9 | 36.1* | 0.6 | 0.914 | -41.3 | 12.4 | 25.1 | 17.8* | 16.5 | 9.3
O=C(COC(=O)c1ccco1)Nc1nc2ccc([N+](=O)[O-])cc2s1 | . | 30.4 | 41.7* | . | -0.384 | -9.5 | 31.4 | 50.0* | 52.8* | 39.5* | 48.7*
CCOC(=O)c1sc2nc(C)n(N)c(=O)c2c1C | 3.5 | -10.1 | -11.3 | . | 0.69 | -3.7 | . | . | . | . | .
O=C(CN1CCCCCCC1)Nc1cccc(Cl)c1Cl | 2.9 | -4.8 | 7.4 | . | 1.28 | -14.3 | . | . | . | . | .
N#C/C(=N\Nc1ccc(Cl)cc1)C(N)=S | . | 38.0 | 54.0* | . | -1.87 | -2.3 | 1.9 | -4.9 | -8.7 | -6.3 | 2.8
O=S(=O)(NCCSc1ccccn1)c1ccc(Br)cc1 | 8.0 | -6.4 | -4.0 | . | -0.165 | -26.2 | . | . | . | . | .
C/C(=N/N1CCN(Cc2cccc3ccccc23)CC1)c1ccco1 | . | -4.6 | -18.9 | . | -0.0383 | -29.2 | . | . | . | . | .
C/C(=N\NC(=O)COc1ccccc1F)c1cc2ccccc2o1 | 2.2 | -24.9 | -12.8 | 6.2 | 1.47 | -4.0 | . | . | . | . | .
COC(=O)COc1ccc(S(=O)(=O)N2CCN(c3ccccc3F)CC2)cc1 | -6.0 | 20.9 | 36.1* | 0.6 | -1.27 | -23.8 | 35.0* | 41.5 | 33.6* | 25.1* | 25.9*
CN(C)CCCN(C(=O)c1ccc(Br)s1)c1nc2cc3c(cc2s1)OCO3 | 7.7 | 31.2 | 43.3* | . | -0.592 | -2.7 | 66.5* | 78.9* | 55.0* | 66.0* | 62.9*
CCOC(=O)C1=C(N)Oc2c(c(=O)[nH]c3ccccc23)C1c1ccccc1 (stereo unspecified) | 4.3 | 7.5 | 4.9 | 3.8 | . | -8.9 | . | . | . | . | .
CC1(C)CCCC2=C1CC1C(=O)N(N)C(=O)C1C2 (stereo unspecified) | . | 11.8 | -27.9 | . | 0.649 | -10.0 | . | . | . | . | .
Cc1cc(C)n(-c2ncc3c(n2)N(CCO)CCOC3=O)n1 | . | 27.4 | 73.5* | . | 0.958 | -9.1 | -3.0 | 3.8 | 1.1 | 0.1 | 1.2
C#Cc1ccc([C@H]2C=C(C(=O)N3CCN(Cc4ccccc4)CC3)O[C@@H](OCC)[C@@H]2CCCO)cc1 | -5.9 | 1.4 | 0.7 | . | -1.33 | -24.5 | . | . | . | . | .
COc1ccc(NC(=O)CN(C)CC(=O)Nc2cccc(S(=O)(=O)N(C)c3ccccc3)c2)cc1 | -2.4 | -20.7 | -2.6 | . | -0.338 | -16.8 | . | . | . | . | .
CCCCCOCC1CC(C/C(C)=N/NC(N)=S)C(=O)O1 (stereo unspecified) | 3.5 | -9.3 | 11.2 | 1.7 | 0.793 | -18.2 | . | . | . | . | .
